Data as given in ChEMBL document CHEMBL2424574, “Structure-activity relationships and pharmacophore model of a noncompetitive pyrazoline containing class of GluN2C/GluN2D selective antagonists” (J Med Chem, 2013).
Active and inactive are the calls of the source. The rule behind the calls is not given here.

How the values were obtained:
Liver microsomes = assay: Metabolic stability in human liver microsomes assessed as compound remaining at 1 uM after 20 mins by LC-MS/MS analysis; type: ADME, Microsome
Method in brief: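 Human liver microsomes 0.5 mg/mL in 100 mM potassium phosphate pH 7.4 with 5 mM MgCl2 and 1 μM test compound. Preincubated 3 min at 37 °C, then started with 1 mM NADPH, with a testosterone control in parallel. Sampled at 0, 10, 20, 30 and 60 min and quenched in cold acetonitrile/water with formic acid and internal standard. Percent remaining by LC-MS/MS (MRM) versus time 0. t1/2 = 0.693/k from the ln-remaining slope; CLint = k/protein concentration.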

MDCK = assay: Permeability across basolateral to apical side in dog MDCK cells expressing MDR1 assessed as compound recovery at 5 uM after 120 mins by LC-MS/MS analysis; type: ADME, cell-based, Canis lupus familiaris; conditions: 2 h
Method in brief: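 MDR1-MDCK monolayers grown to confluence on collagen-coated polycarbonate membranes. Assay buffer was HBSS with 10 mM HEPES and 15 mM glucose, pH 7.4, and the receiver side also held 1% BSA. Monolayers were dosed apically (A-to-B) or basolaterally (B-to-A) at 5 μM, 37 °C, 5% CO2. Donor and receiver were sampled at 120 min, in duplicate, by LC-MS/MS (ESI). Papp and percent recovery were calculated from receiver/donor concentrations.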

Histamine H2 receptor = Histamine H2 receptor (Homo sapiens, UniProt P25021); assay: Inhibition of histamine H2 receptor (unknown origin)
Histamine H2 receptor, sequence (P25021 whole entry): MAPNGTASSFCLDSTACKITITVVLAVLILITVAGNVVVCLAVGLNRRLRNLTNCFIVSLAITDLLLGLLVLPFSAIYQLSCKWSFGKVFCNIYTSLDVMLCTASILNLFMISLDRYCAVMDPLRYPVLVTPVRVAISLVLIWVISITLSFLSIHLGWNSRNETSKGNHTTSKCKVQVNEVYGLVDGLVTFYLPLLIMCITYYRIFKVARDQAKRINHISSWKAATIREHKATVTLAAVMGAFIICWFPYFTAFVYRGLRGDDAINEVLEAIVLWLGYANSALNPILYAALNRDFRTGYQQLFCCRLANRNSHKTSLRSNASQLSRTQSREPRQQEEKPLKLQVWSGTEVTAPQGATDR
Method in brief: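 Radioligand panel screening was run through the NIMH Psychoactive Drug Screening Program with compounds at 5 µM.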

Homo sapiens = organism: Homo sapiens; assay: Inhibition of GluN2D receptor L705F mutant (unknown origin)
[1] = biological target: Ionotropic glutamate receptor NMDA 1/2D (Homo sapiens) (UniProt Q05586+O15399); conditions: Oocyte, 1 uM

Row | Structure (SMILES) | Stability (Liver microsomes) [%] | Drug recovery (MDCK) [%] | Ki (Histamine H2 receptor) [µM] | inhibition (Homo sapiens) | residual activity [1] [%]
1 | O=C(O)CCC(=O)N1N=C(c2c(-c3ccc(Cl)cc3)c3ccccc3[nH]c2=O)CC1c1ccc(Cl)cc1 (racemic) | 100 | 76 | > 10 | – | –
2 | O=C(O)/C=C/C(=O)N1N=C(c2c(-c3ccc(Br)cc3)c3ccccc3[nH]c2=O)CC1c1ccc(Cl)cc1 (racemic) | – | – | – | inactive | 4.8
